Assay results taken from ChEMBL document CHEMBL3525900, “Pharmacokinetics, distribution, and metabolism of [14C]sunitinib in rats, monkeys, and humans” (Drug Metab Dispos, 2012).

What was measured:
Spinal cord [1] = assay: Drug concentration in female albino rat spinal cord assessed as radioactivity per gram of tissue at 20 mg/kg administered as single dose via gastric gavage measured after 24 hrs by autoradiographic analysis; assay type: ADME, organism-based; design: dose 20 mg/kg, dosed compound name [14C]Sunitinib; settings: in vivo, po
Small intestine = assay: Drug concentration in female albino rat small intestine assessed as radioactivity per gram of tissue at 20 mg/kg administered as single dose via gastric gavage measured after 72 hrs by autoradiographic analysis; assay type: ADME, organism-based; design: dose 20 mg/kg, dosed compound name [14C]Sunitinib; settings: in vivo, po
Kidney = assay: Drug concentration in male albino rat kidney assessed as radioactivity per gram of tissue at 20 mg/kg administered as single dose via gastric gavage measured after 6 hrs by autoradiographic analysis; assay type: ADME, organism-based; design: dose 20 mg/kg, dosed compound name [14C]Sunitinib; settings: in vivo, po
[2] = Drug concentration in female Lister Hooded pigmented rat thyroid gland assessed as radioactivity per gram of tissue at 20 mg/kg administered as single dose via gastric gavage measured after 24 hrs by autoradiographic analysis; assay type: ADME, organism-based; design: dose 20 mg/kg, dosed compound name [14C]Sunitinib; settings: in vivo, po
How it was run: (§1)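 Lister Hooded (pigmented) rats, ca 7-8 weeks old, acclimated 7 days, given [14C]sunitinib L-malate by gastric gavage at 20 mg/kg (15 mg freebase/kg, 100 µCi/kg). One male and one female killed by CO2 at 24, 72, 168 and 336 h. Carcasses frozen in solid CO2/hexane and embedded in frozen cellulose. 30 µm sagittal cryosections were freeze-dried. Tissue radioactivity measured by quantitative whole-body autoradiography against calibration standards, with background subtracted.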

[3] = Drug concentration in female albino rat uterus assessed as radioactivity per gram of tissue at 20 mg/kg administered as single dose via gastric gavage measured after 72 hrs by autoradiographic analysis; assay type: ADME, organism-based; design: dose 20 mg/kg, dosed compound name [14C]Sunitinib; settings: in vivo, po
Cynomolgus monkey = assay: AUC (0 to infinity) as total radioactivity in male cynomolgus monkey plasma at 6 mg/kg, po administered as single dose by LC/MS/MS analysis; assay type: ADME, organism-based, Macaca fascicularis; design: time infinity, dose 6 mg/kg, dosed compound name [14C]Sunitinib, route oral; settings: in vivo
How it was run: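 Cynomolgus monkeys of both sexes received one oral gavage of [14C]sunitinib L-malate at 6 mg/kg (37 µCi/kg). Femoral-vein blood was taken into heparin from 0.5 to 336 h. Plasma was kept cold and protected from light, then stored at -80 °C. Total radioactivity was by scintillation counting and sunitinib by methanol-extraction LC-MS-MS. Cmax was from raw data, t½ from the log-linear terminal slope, AUC(0-∞) by linear trapezoidal rule.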

Stomach [4] = assay: Drug concentration in male albino rat stomach assessed as radioactivity per gram of tissue at 20 mg/kg administered as single dose via gastric gavage measured after 3 hrs by autoradiographic analysis; assay type: ADME, organism-based; design: dose 20 mg/kg, dosed compound name [14C]Sunitinib; settings: in vivo, po
[5] = Drug concentration in female albino rat eye assessed as radioactivity per gram of tissue at 20 mg/kg administered as single dose via gastric gavage measured after 6 hrs by autoradiographic analysis; assay type: ADME, organism-based; design: dose 20 mg/kg, dosed compound name [14C]Sunitinib; settings: in vivo, po
How it was run: (§2)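 Sprague Dawley albino rats, ca 7-8 weeks old, dosed once by gastric gavage with [14C]sunitinib L-malate (15 mg freebase/kg, 100 µCi/kg). One male and one female killed by CO2 at 3, 6, 24, 72 and 168 h. Carcasses frozen in solid CO2/hexane, embedded and cut into 30 µm sagittal sections, then freeze-dried. Radioactivity quantified by whole-body autoradiography against standards by regression, background subtracted.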

Spinal cord [6] = assay: Drug concentration in male albino rat spinal cord assessed as radioactivity per gram of tissue at 20 mg/kg administered as single dose via gastric gavage measured after 6 hrs by autoradiographic analysis; assay type: ADME, organism-based; design: dose 20 mg/kg, dosed compound name [14C]Sunitinib; settings: in vivo, po
Blood [7] = assay: Drug concentration in male Lister Hooded pigmented rat blood assessed as radioactivity per gram of tissue at 20 mg/kg administered as single dose via gastric gavage measured after 24 hrs by autoradiographic analysis; assay type: ADME, organism-based; design: dose 20 mg/kg, dosed compound name [14C]Sunitinib; settings: in vivo, po
Large intestine = assay: Drug concentration in male albino rat large intestine assessed as radioactivity per gram of tissue at 20 mg/kg administered as single dose via gastric gavage measured after 24 hrs by autoradiographic analysis; assay type: ADME, organism-based; design: dose 20 mg/kg, dosed compound name [14C]Sunitinib; settings: in vivo, po
[8] = Drug recovery in feces of human at 50 mg, po administered as single dose during 0 to 504 hrs by liquid scintillation counting; assay type: ADME, organism-based; design: dosed compound name [14C]Sunitinib; settings: in vivo
Stomach [9] = assay: Drug concentration in female albino rat stomach assessed as radioactivity per gram of tissue at 20 mg/kg administered as single dose via gastric gavage measured after 6 hrs by autoradiographic analysis; assay type: ADME, organism-based; design: dose 20 mg/kg, dosed compound name [14C]Sunitinib; settings: in vivo, po
[10] = Drug concentration in male albino rat uveal tract assessed as radioactivity per gram of tissue at 20 mg/kg administered as single dose via gastric gavage measured after 24 hrs by autoradiographic analysis; assay type: ADME, organism-based; design: dose 20 mg/kg, dosed compound name [14C]Sunitinib; settings: in vivo, po
Rattus norvegicus = assay: Tmax as total radioactivity in male Sprague-Dawley rat plasma at 15 mg/kg, po administered as single dose by LC/MS/MS analysis; assay type: ADME, organism-based; design: dose 15 mg/kg, dosed compound name [14C]Sunitinib, route oral; settings: in vivo
Spinal cord [11] = assay: Drug concentration in male Lister Hooded pigmented rat spinal cord assessed as radioactivity per gram of tissue at 20 mg/kg administered as single dose via gastric gavage measured after 168 hrs by autoradiographic analysis; assay type: ADME, organism-based; design: dose 20 mg/kg, dosed compound name [14C]Sunitinib; settings: in vivo, po
[12] = Drug concentration in female Lister Hooded pigmented rat bone marrow assessed as radioactivity per gram of tissue at 20 mg/kg administered as single dose via gastric gavage measured after 24 hrs by autoradiographic analysis; assay type: ADME, organism-based; design: dose 20 mg/kg, dosed compound name [14C]Sunitinib; settings: in vivo, po; how it was run: as §1
[13] = Drug concentration in female albino rat salivary gland assessed as radioactivity per gram of tissue at 20 mg/kg administered as single dose via gastric gavage measured after 3 hrs by autoradiographic analysis; assay type: ADME, organism-based; design: dose 20 mg/kg, dosed compound name [14C]Sunitinib; settings: in vivo, po; how it was run: as §2
Blood [14] = assay: Drug concentration in female Lister Hooded pigmented rat blood assessed as radioactivity per gram of tissue at 20 mg/kg administered as single dose via gastric gavage measured after 24 hrs by autoradiographic analysis; assay type: ADME, organism-based; design: dose 20 mg/kg, dosed compound name [14C]Sunitinib; settings: in vivo, po; how it was run: as §1

In the case of `CCN(CC)CCNC(=O)c1c(C)[nH]c(/[14CH]=C2\C(=O)Nc3ccc(F)cc32)c1C.O=C(O)C[C@H](O)C(=O)O`, the Radiolabel recovery (Spinal cord [1]) is reported as 0.07 ugequiv, the Radiolabel recovery (Small intestine) is reported as 0.08 ugequiv and the Radiolabel recovery (Kidney) is reported as 9.43 ugequiv. It also gave a Radiolabel recovery [2] of 0.64 ugequiv, a Radiolabel recovery [3] of 0.12 ugequiv and an AUC (Cynomolgus monkey) of 9095 ng.Eq.hr/ml. The Radiolabel recovery (Stomach [4]) was 10.15 ugequiv, the Radiolabel recovery [5] was 1.18 ugequiv and the Radiolabel recovery (Spinal cord [6]) was 0.29 ugequiv. The Radiolabel recovery (Blood [7]) was 0.16 ugequiv, the Radiolabel recovery (Large intestine) was 1.5 ugequiv and the Radiolabel recovery [8] was 61%. It also gave a Radiolabel recovery (Stomach [9]) of 8.54 ugequiv, a Radiolabel recovery [10] of 0.13 ugequiv and a Tmax (Rattus norvegicus) of 5 h. For the same compound, the Radiolabel recovery (Spinal cord [11]) was 0.06 ugequiv, the Radiolabel recovery [12] was 0.74 ugequiv and the Radiolabel recovery [13] was 27.64 ugequiv. The Radiolabel recovery (Blood [14]) was 0.14 ugequiv.
